Consider twelve compounds from ChEMBL document CHEMBL4610021, “Synthesis and immunostimulatory activity of sugar-conjugated TLR7 ligands” (Bioorg Med Chem Lett, 2020).

Type in all cases: cell-based
The target of experiment [1] is T1, Toll-like receptor 7 (Mus musculus) (UniProt P58681).
T1 sequence (whole entry): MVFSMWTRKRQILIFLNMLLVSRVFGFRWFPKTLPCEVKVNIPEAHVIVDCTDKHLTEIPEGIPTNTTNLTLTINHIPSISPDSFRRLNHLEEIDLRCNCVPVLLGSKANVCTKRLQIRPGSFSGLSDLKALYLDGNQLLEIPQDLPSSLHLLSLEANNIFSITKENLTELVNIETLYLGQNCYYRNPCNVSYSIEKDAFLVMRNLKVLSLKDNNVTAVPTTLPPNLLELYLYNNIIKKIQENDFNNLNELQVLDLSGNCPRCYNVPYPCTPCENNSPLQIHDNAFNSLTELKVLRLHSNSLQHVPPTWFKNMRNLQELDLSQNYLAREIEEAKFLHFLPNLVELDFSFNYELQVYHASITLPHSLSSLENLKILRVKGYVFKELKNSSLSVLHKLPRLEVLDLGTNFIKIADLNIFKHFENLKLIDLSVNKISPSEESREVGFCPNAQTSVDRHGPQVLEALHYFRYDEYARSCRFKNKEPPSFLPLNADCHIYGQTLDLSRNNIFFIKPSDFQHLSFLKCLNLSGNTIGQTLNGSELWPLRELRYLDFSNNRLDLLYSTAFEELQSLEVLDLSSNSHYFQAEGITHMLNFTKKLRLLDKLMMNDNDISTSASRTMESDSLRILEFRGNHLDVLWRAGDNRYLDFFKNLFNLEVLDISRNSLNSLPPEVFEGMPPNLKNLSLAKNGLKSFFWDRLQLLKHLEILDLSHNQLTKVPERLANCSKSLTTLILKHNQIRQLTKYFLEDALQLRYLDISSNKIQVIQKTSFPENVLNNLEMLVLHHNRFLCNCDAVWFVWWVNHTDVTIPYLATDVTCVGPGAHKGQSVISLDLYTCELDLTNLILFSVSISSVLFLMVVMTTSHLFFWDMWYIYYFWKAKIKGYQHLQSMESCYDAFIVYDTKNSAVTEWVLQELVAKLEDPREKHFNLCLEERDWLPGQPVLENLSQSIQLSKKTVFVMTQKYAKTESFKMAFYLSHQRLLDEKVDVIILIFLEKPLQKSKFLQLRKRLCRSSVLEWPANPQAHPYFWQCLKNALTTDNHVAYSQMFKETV
Put plainly: Agonist activity at TLR7 in mouse RAW264.7 cells assessed as immunostimulatory activity by measuring increase in TNFalpha secretion incubated for 18 hrs by ELISA relative to 1V209. The method in brief:
(§1)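 Murine RAW264.7 macrophages plated at 1×10^4 cells/well, incubated 18 h with serially diluted compound; 0.25% DMSO vehicle. TNF-α in culture supernatant measured by ELISA. EC50 calculated by curve fitting; Emax as % of unconjugated reference ligand. Means ± SD of triplicate, representative of three independent experiments.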
(In general: An ELISA detects its analyte on a solid surface through an enzyme-linked reagent.)

Experiment [2] addresses T2, Toll-like receptor 7 (Mus musculus, UniProt P58681).
T2 sequence (P58681 whole entry): T1 sequence (whole entry)
Put plainly: Agonist activity at TLR7 in mouse BMDC cells assessed as immunostimulatory activity by measuring increase in IL6 secretion incubated for 18 hrs by ELISA. The procedure, abridged:
(§2)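 Primary murine bone marrow-derived dendritic cells plated at 1×10^5 cells/well and exposed to serially diluted compound; 0.25% DMSO vehicle. IL-6 in supernatant measured by ELISA. EC50 calculated by curve fitting; Emax expressed as % relative to the unconjugated reference ligand. Means ± SD of triplicate, representative of three independent experiments.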

Experiment [3] concerns the target T2, Toll-like receptor 7. Put plainly: Agonist activity at TLR7 in mouse RAW264.7 cells assessed as immunostimulatory activity by measuring increase in TNFalpha secretion incubated for 18 hrs by ELISA. The method in brief: as §1
Experiment [4] addresses T1, Toll-like receptor 7 (Mus musculus). Description: Agonist activity at TLR7 in mouse BMDC cells assessed as immunostimulatory activity by measuring increase in IL6 secretion incubated for 18 hrs by ELISA relative to 1V209. The method in brief: as §2
Experiment [5] addresses T2, Toll-like receptor 7. Description: Agonist activity at TLR7 in mouse RAW264.7 cells assessed as immunostimulatory activity by measuring increase in TNFalpha secretion incubated for 6 hrs in absence of actin polymerization inhibitor cytochalasin D by ELISA. The method in brief:
(§3)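 RAW264.7 cells seeded at 1.5×10^4 cells/well, pre-incubated with or without 1 μM cytochalasin D, then exposed 6 h to serially diluted compound. TNF-α and IL-6 in supernatants determined by ELISA. Means ± SD of triplicate, representative of three independent experiments.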

The target of experiment [6] is T2, Toll-like receptor 7. Put plainly: Agonist activity at TLR7 in mouse RAW264.7 cells assessed as immunostimulatory activity by measuring increase in TNFalpha secretion preincubated with actin polymerization inhibitor cytochalasin D followed by incubation with compound for 6 hrs by ELISA. The procedure, abridged: as §3
Experiment [7] addresses T3, Toll-like receptor 7 (Homo sapiens) (UniProt Q9NYK1).
T3 sequence (whole entry): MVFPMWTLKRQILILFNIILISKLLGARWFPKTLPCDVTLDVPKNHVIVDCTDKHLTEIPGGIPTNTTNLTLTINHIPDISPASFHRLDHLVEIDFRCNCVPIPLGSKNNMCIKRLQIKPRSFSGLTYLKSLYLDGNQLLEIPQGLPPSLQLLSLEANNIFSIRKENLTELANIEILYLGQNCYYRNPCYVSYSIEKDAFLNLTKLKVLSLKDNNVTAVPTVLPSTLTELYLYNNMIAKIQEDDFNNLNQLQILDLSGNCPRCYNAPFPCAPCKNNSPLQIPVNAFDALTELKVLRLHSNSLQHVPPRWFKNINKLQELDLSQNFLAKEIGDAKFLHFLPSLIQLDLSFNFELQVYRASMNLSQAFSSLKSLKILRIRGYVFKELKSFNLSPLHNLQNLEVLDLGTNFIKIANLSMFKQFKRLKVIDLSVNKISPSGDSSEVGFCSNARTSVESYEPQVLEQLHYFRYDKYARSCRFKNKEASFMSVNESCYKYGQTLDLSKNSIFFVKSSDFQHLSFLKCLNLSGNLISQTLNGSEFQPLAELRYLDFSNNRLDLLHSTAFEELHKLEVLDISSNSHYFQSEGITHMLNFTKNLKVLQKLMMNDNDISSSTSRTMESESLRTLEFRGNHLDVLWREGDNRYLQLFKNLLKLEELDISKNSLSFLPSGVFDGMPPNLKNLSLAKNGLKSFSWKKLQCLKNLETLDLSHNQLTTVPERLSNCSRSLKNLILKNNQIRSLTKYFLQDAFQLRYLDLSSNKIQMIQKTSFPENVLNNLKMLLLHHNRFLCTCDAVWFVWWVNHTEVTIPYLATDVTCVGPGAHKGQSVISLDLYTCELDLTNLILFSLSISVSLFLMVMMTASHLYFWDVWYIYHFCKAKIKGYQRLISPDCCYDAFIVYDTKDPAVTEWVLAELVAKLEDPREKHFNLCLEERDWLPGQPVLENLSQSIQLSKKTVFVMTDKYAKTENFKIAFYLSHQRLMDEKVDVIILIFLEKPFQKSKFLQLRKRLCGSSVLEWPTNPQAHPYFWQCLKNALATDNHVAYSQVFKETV
Put plainly: Agonist activity at TLR7 in human PBMC cells assessed as immunostimulatory activity by measuring fold increase in TNFalpha secretion at 10 uM incubated for 18 hrs by ELISA relative to 1V209. The procedure, abridged:
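Human PBMC plated at 2×10^5 cells/well, exposed 18 h to 10 μM compound; 0.25% DMSO vehicle control. Cytokine in culture supernatant quantified by ELISA. Means ± SD of triplicate, representative of three independent experiments; one-way ANOVA with Dunnett's multiple comparisons test.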

As for `COCCOc1nc(N)c2nc(O)n(Cc3ccc(C(=O)NC4O[C@H](CO)[C@H](O)[C@H](O)[C@H]4O)cc3)c2n1` (stereo partly specified), the maximal effect (Emax) (in general, the size of the effect at its maximum, as opposed to the concentration needed) in experiment [1] came out at 115%; in experiment [4], 118%. Moreover, the 50% effective concentration (EC50) (in general, the concentration giving half of the maximal effect) at Toll-like receptor 7 [2] is 258 nM; at Toll-like receptor 7 [3], 316 nM.
For `COCCOc1nc(N)c2nc(O)n(Cc3ccc(C(=O)N[C@H]4[C@H](O)[C@H]5O[C@H]6[C@H](O)[C@@H](O)[C@@H](O[C@H]7[C@H](O)[C@@H](O)[C@@H](O[C@H]8[C@H](O)[C@@H](O)[C@@H](O[C@H]9[C@H](O)[C@@H](O)[C@@H](O[C@H]%10[C@H](O)[C@@H](O)[C@@H](O[C@H]%11[C@H](O)[C@@H](O)[C@@H](O[C@H]%12[C@H](O)[C@@H](O)[C@@H](O[C@@H]4[C@@H](CO)O5)O[C@@H]%12CO)O[C@@H]%11CO)O[C@@H]%10CO)O[C@@H]9CO)O[C@@H]8CO)O[C@@H]7CO)O[C@@H]6CO)cc3)c2n1` the same measures were 113%, 109%, 56 nM and 107 nM.
As for `COCCOc1nc(N)c2nc(O)n(Cc3ccc(C(=O)NC4O[C@H](CO)[C@@H](O[C@@H]5O[C@H](CO)[C@H](O)[C@H](O)[C@H]5O)[C@H](O)[C@H]4O)cc3)c2n1` (stereo partly specified), the maximal effect (Emax) in experiment [1] stood at 177%; in experiment [4], 142%. Further, the EC50 on Toll-like receptor 7 [2] was 110 nM; on Toll-like receptor 7 [3], 80 nM.
For `COCCOc1nc(N)c2nc(O)n(Cc3ccc(C(=O)NC[C@H]4O[C@@H]5O[C@H]6[C@H](O)[C@@H](O)[C@@H](O[C@H]7[C@H](O)[C@@H](O)[C@@H](O[C@H]8[C@H](O)[C@@H](O)[C@@H](O[C@H]9[C@H](O)[C@@H](O)[C@@H](O[C@H]%10[C@H](O)[C@@H](O)[C@@H](O[C@H]4[C@H](O)[C@H]5O)O[C@@H]%10CO)O[C@@H]9CO)O[C@@H]8CO)O[C@@H]7CO)O[C@@H]6CO)cc3)c2n1` the same measures were 126%, 127%, 71 nM and 128 nM.
Regarding `COCCOc1nc(N)c2nc(O)n(Cc3ccc(C(=O)N[C@H]4C(O)O[C@H](CO)[C@H](O)[C@@H]4O)cc3)c2n1` (stereo partly specified), the Emax in experiment [1] turned out to be 83%; in experiment [4], 139%. The EC50 at Toll-like receptor 7 [2] amounted to 210 nM; on Toll-like receptor 7 [3], 153 nM.
For `COCCOc1nc(N)c2nc(O)n(Cc3ccc(C(=O)NC[C@H]4O[C@@H]5O[C@H]6[C@H](O)[C@@H](O)[C@@H](O[C@H]7[C@H](O)[C@@H](O)[C@@H](O[C@H]8[C@H](O)[C@@H](O)[C@@H](O[C@H]9[C@H](O)[C@@H](O)[C@@H](O[C@H]%10[C@H](O)[C@@H](O)[C@@H](O[C@H]%11[C@H](O)[C@@H](O)[C@@H](O[C@H]%12[C@H](O)[C@@H](O)[C@@H](O[C@H]4[C@H](O)[C@H]5O)O[C@@H]%12CO)O[C@@H]%11CO)O[C@@H]%10CO)O[C@@H]9CO)O[C@@H]8CO)O[C@@H]7CO)O[C@@H]6CO)cc3)c2n1` the same measures were 97%, 130%, 108 nM and 132 nM.
For `COCCOc1nc(N)c2nc(O)n(Cc3ccc(C(=O)NC[C@H]4O[C@@H]5O[C@H]6[C@H](O)[C@@H](O)[C@@H](O[C@H]7[C@H](O)[C@@H](O)[C@@H](O[C@H]8[C@H](O)[C@@H](O)[C@@H](O[C@H]9[C@H](O)[C@@H](O)[C@@H](O[C@H]%10[C@H](O)[C@@H](O)[C@@H](O[C@H]%11[C@H](O)[C@@H](O)[C@@H](O[C@H]4[C@H](O)[C@H]5O)O[C@@H]%11CO)O[C@@H]%10CO)O[C@@H]9CO)O[C@@H]8CO)O[C@@H]7CO)O[C@@H]6CO)cc3)c2n1` the same measures were 135%, 127%, 153 nM and 287 nM.
Take `COCCOc1nc(N)c2nc(O)n(Cc3ccc(C(=O)NC4O[C@H](CO)[C@@H](O)[C@H](O)[C@H]4O)cc3)c2n1` (stereo partly specified): the EC50 at Toll-like receptor 7 [5] came to 490 nM; at Toll-like receptor 7 [2] it was 198 nM; on Toll-like receptor 7 [6], 909 nM; at Toll-like receptor 7 [3], 230 nM. In addition, the maximal effect (Emax) in experiment [1] stood at 87%; in experiment [4], 118%.
`COCCOc1nc(N)c2nc(O)n(Cc3ccc(C(=O)N[C@H]4C(O)O[C@H](CO)[C@@H](O)[C@@H]4O)cc3)c2n1` (stereo partly specified): the fold change (FC) in experiment [7] came to 2. Also, the Emax in experiment [1] worked out at 103%; in experiment [4] it was 139%. Also, the concentration giving a half-maximal response (EC50) at Toll-like receptor 7 [2] is 239 nM; on Toll-like receptor 7 [3], 234 nM.
In the case of `COCCOc1nc(N)c2nc(O)n(Cc3ccc(C(=O)NC4O[C@H](CO)[C@@H](O)[C@H](O)[C@@H]4O)cc3)c2n1` (stereo partly specified), the Emax in experiment [1] turned out to be 121%; in experiment [4], 116%. The EC50 at Toll-like receptor 7 [2] was 303 nM; on Toll-like receptor 7 [3], 252 nM.
Turning to `COCCOc1nc(N)c2nc(O)n(Cc3ccc(C(=O)NC4O[C@H](CO)[C@@H](O[C@H]5O[C@H](CO)[C@@H](O)[C@H](O)[C@H]5O)[C@H](O)[C@H]4O)cc3)c2n1` (stereo partly specified), the concentration for a half-maximal effect (EC50) at Toll-like receptor 7 [5] was 277 nM; on Toll-like receptor 7 [2], 99 nM; on Toll-like receptor 7 [6], 585 nM; at Toll-like receptor 7 [3], 136 nM. Further, in experiment [7], the fold change (FC) came to 2. Besides, the maximal response (Emax) was found to be 157% in experiment [1] and 159% in experiment [4].
Turning to `COCCOc1nc(N)c2[nH]c(=O)n(Cc3ccc(C(=O)O)cc3)c2n1`, the EC50 turned out to be 2150 nM on Toll-like receptor 7 [5], 434 nM at Toll-like receptor 7 [2], 2110 nM on Toll-like receptor 7 [6] and 252 nM at Toll-like receptor 7 [3]. Also, the maximal effect (Emax) in experiment [1] and in experiment [4] was 100% in each case.
